Measured values taken from ChEMBL document CHEMBL5038594, “Structural Fine-Tuning of Desmuramylpeptide NOD2 Agonists Defines Their In Vivo Adjuvant Activity” (J Med Chem, 2021).
The source made the active and inactive calls. The rule behind the calls is not given here.

Assays:
PBMC [1] = test: Immunostimulatory activity in human PBMC cells assessed as increase in LPS-induced IL-8 production at 2 uM incubated for 18 hrs by flow cytometry analysis; format: functional, cell-based
Method in brief: (§1)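 Human PBMCs from healthy donors, 1 × 10^6 cells/mL in RPMI 1640 with 10% FBS, treated with 2 μM compound or 0.1% DMSO, without or with LPS 10 ng/mL, for 18 h at 37 °C. Supernatant cytokines quantified by cytometric bead array (human inflammatory panel) on a flow cytometer against recombinant standards. Four independent donors. Repeated-measures one-way ANOVA with Dunnett.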

PBMC [2] = test: Immunostimulatory activity in human PBMC cells assessed as increase in LPS-induced TNF-alpha production at 2 uM incubated for 18 hrs by flow cytometry analysis; format: functional, cell-based; method in brief: as §1
PBMC [3] = test: Immunostimulatory activity in human PBMC cells assessed as increase in LPS-induced IL-1beta production at 2 uM incubated for 18 hrs by flow cytometry analysis; format: functional, cell-based; method in brief: as §1
PBMC [4] = test: Immunostimulatory activity in human PBMC cells assessed as increase in IL-8 production at 2 uM incubated for 18 hrs by flow cytometry analysis; format: functional, cell-based; method in brief: as §1
[5] = Cytotoxicity against HEK-Blue hNOD2 cells assessed as reduction in metabolic activity at 20 uM incubated for 18 hrs by MTS assay; format: toxicity, cell-based; conditions: human, hek-blue hnod2, 18 h
Method in brief: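 HEK-Blue NOD2 cells, 40 000 per well, exposed to 20 μM compound or 0.1% DMSO for 18 h at 37 °C, 5% CO2. Metabolic activity measured by MTS (CellTiter 96 AQueous One) reagent. Duplicates, two independent biological replicates.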

Mus musculus [6] = test: Immuno-adjuvant activity in NIH/OlaHsd mouse assessed as increase in ovalbumin specific […] associated IgG1 production in sera at 0.30 micromol administered subcutaneously on day 1 and as booster dose on day 21 with ovalbumin loaded neutral liposomes and measured 1 week post booster dose by ELISA; format: functional, organism-based; conditions: dose 0.3 µmol, time 28.0 day
Method in brief: (§2)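 Groups of 5 female NIH/OlaHsd mice, 2.0–2.5 months old, immunized with ovalbumin-loaded neutral liposomes (10 μg ovalbumin per dose) containing 0.30 μmol adjuvant per dose, plus one booster dose. Serum ovalbumin-specific IgG, IgG1 and IgG2a measured 1 week after the booster. Mean ± SEM of 5 mice.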

PBMC [7] = test: Immunostimulatory activity in human PBMC cells assessed as increase in IL-1beta production at 2 uM incubated for 18 hrs by flow cytometry analysis; format: functional, cell-based; method in brief: as §1
PBMC [8] = test: Immunostimulatory activity in human PBMC cells assessed as increase in IL-6 production at 2 uM incubated for 18 hrs by flow cytometry analysis; format: functional, cell-based; method in brief: as §1
[9] = biological target: T1, Nucleotide-binding oligomerization domain-containing protein 1 (Homo sapiens) (UniProt Q9Y239); test: Agonist activity at NOD1 in HEK-Blue hNOD2 cells assessed as increase in NFkappaB transactivation-mediated SEAP activity measured after 18 hrs by spectrophotometric method; format: cell-based; conditions: HEK-Blue hNOD1, in the assay text read “HEK-Blue hNOD1 cells” for “HEK-Blue hNOD2 cells”
T1 sequence (whole entry): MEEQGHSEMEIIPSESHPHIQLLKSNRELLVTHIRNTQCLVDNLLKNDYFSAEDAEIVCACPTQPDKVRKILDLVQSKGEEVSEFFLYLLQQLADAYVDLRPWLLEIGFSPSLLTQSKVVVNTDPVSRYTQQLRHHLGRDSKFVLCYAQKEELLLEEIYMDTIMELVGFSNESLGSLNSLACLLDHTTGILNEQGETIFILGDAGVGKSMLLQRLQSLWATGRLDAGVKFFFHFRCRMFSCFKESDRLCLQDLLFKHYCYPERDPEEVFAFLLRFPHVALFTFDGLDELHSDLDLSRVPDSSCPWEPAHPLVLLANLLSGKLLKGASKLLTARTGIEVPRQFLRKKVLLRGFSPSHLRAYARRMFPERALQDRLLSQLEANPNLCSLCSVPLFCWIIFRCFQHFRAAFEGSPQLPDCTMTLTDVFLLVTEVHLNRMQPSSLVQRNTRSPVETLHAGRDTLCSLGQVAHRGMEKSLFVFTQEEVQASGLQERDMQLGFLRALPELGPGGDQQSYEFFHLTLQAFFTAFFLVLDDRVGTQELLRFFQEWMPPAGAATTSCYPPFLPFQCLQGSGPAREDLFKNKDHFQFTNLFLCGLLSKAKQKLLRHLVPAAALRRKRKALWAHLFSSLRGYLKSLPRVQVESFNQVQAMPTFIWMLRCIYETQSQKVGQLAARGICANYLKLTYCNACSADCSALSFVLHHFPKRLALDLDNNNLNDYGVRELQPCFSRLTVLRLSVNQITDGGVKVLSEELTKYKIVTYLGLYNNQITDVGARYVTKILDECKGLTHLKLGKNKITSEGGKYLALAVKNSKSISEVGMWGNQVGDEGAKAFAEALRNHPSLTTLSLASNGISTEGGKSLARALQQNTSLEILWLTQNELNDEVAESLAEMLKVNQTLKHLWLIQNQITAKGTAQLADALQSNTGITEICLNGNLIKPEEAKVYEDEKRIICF
Method in brief: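 Counter-screen in HEK-Blue NOD1 cells (HEK293 stably expressing human NOD1 plus an NF-κB-inducible SEAP reporter), seeded at 2.5 × 10^5 cells/mL in HEK-Blue detection medium. Compounds at 2 μM versus 0.1% DMSO vehicle, 18 h at 37 °C, 5% CO2. SEAP read as absorbance at 630 nm. Duplicates, at least two independent experiments.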

PBMC [10] = test: Immunostimulatory activity in human PBMC cells assessed as increase in LPS-induced IL-6 production at 2 uM incubated for 18 hrs by flow cytometry analysis; format: functional, cell-based; method in brief: as §1
PBMC [11] = test: Immunostimulatory activity in human PBMC cells assessed as increase in TNF-alpha production at 2 uM incubated for 18 hrs by flow cytometry analysis; format: functional, cell-based; method in brief: as §1
Mus musculus [12] = test: Immuno-adjuvant activity in NIH/OlaHsd mouse assessed as increase in ovalbumin specific […] associated IgG2a production in sera at 0.30 micromol administered subcutaneously on day 1 and as booster dose on day 21 with ovalbumin loaded neutral liposomes and measured 1 week post booster dose by ELISA; format: functional, organism-based; conditions: dose 0.3 µmol, time 28.0 day; method in brief: as §2
BMDC [13] = test: Induction of mouse BMDC-mediated ovalbumin specific CD4+ T cell activation assessed as increase in IFN-gamma production at 10 uM incubated for 72 hrs by flow cytometric analysis; format: functional, cell-based
Method in brief: (§3)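 BMDCs from C57BL/6 mouse tibia (7 days in GM-CSF 20 ng/mL, >90% CD11c+) pulsed 18 h with compound (1 or 10 μM) plus ovalbumin 50 μg/mL, then washed. They were cocultured 72 h with CFSE-labelled naive OT-II CD4+ T cells. CD25+/CFSE-low fraction of live Thy1.2+CD4+ cells read by flow cytometry; supernatant cytokines also measured. Duplicates of two independent experiments.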

BMDC [14] = test: Induction of mouse BMDC-mediated ovalbumin specific CD4+ T cell activation assessed as increase in CD25 expression at 1 uM incubated for 72 hrs by CFSE staining based flow cytometric analysis; format: functional; method in brief: as §3
BMDC [15] = test: Induction of mouse BMDC-mediated ovalbumin specific CD4+ T cell activation assessed as increase in IL-17A production at 10 uM incubated for 72 hrs by flow cytometric analysis; format: functional, cell-based; method in brief: as §3
BMDC [16] = test: Induction of mouse BMDC-mediated ovalbumin specific CD4+ T cell activation assessed as increase in CD25 expression at 10 uM incubated for 72 hrs by CFSE staining based flow cytometric analysis; format: functional; method in brief: as §3
BMDC [17] = test: Induction of mouse BMDC-mediated ovalbumin specific CD4+ T cell activation assessed as increase in TNF-alpha production at 10 uM incubated for 72 hrs by flow cytometric analysis; format: functional, cell-based; method in brief: as §3
Mus musculus [18] = test: Immuno-adjuvant activity in NIH/OlaHsd mouse assessed as increase in ovalbumin specific IgG production in sera at 0.30 micromol administered subcutaneously on day 1 and as booster dose on day 21 with ovalbumin loaded neutral liposomes and measured 1 week post booster dose by ELISA; format: functional, organism-based; conditions: dose 0.3 µmol, time 28.0 day; method in brief: as §2
BMDC [19] = test: Induction of mouse BMDC-mediated ovalbumin specific CD4+ T cell activation assessed as increase in IL-6 production at 10 uM incubated for 72 hrs by flow cytometric analysis; format: functional, cell-based; method in brief: as §3
BMDC [20] = test: Induction of mouse BMDC-mediated ovalbumin specific CD4+ T cell activation assessed as increase in IL-2 production at 10 uM incubated for 72 hrs by flow cytometric analysis; format: functional, cell-based; method in brief: as §3
Mus musculus [21] = test: Immuno-adjuvant activity in NIH/OlaHsd mouse assessed as increase in ovalbumin specific […] associated IgG1 production in sera at 0.15 micromol administered subcutaneously on day 1 and as booster dose on day 21 and 28 with ovalbumin loaded liposomes by ELISA; format: functional, organism-based; conditions: dose 0.15 µmol, time 28.0 day
Method in brief: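 Groups of 5 female NIH/OlaHsd mice, 2.0–2.5 months old, immunized with ovalbumin-loaded liposomes (10 μg ovalbumin per dose) containing 0.15 μmol adjuvant per dose. Liposomes were neutral (PC–cholesterol 7:5), anionic (PC–cholesterol–dicetylphosphate 7:5:1) or mannosylated (PC–cholesterol–mannose-PEG-PA 7:5:0.5). Serum ovalbumin-specific IgG, IgG1 and IgG2a measured 1 week after the second booster. Mean ± SEM.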

## CCCCCCCCCCCCCCCCCC(=O)Oc1ccc(/C=C/C(=O)NCC(=O)N[C@H](C(=O)N[C@H](CCC(=O)OCC)C(=O)OCC)[C@@H](C)O)cc1OC
PBMC [1]
  Activity: Active
PBMC [2]
  Activity: Active
PBMC [3]
  Activity: Active
PBMC [4]
  Activity: inactive
[5]
  Activity: Non-Toxic
Mus musculus [6]
  Activity: inactive
PBMC [7]
  Activity: inactive
PBMC [8]
  Activity: inactive
[9]
  Activity: inactive
PBMC [10]
  Activity: Active
PBMC [11]
  Activity: inactive

## CCCCCCCCCCCC(=O)Oc1ccc(/C=C/C(=O)NCC(=O)N[C@H](C(=O)N[C@H](CCC(=O)OCC)C(=O)OCC)C(C)C)cc1OC
PBMC [1]
  Activity: Active
PBMC [2]
  Activity: Active
PBMC [3]
  Activity: Active
Mus musculus [12]
  Activity: inactive
PBMC [4]
  Activity: Active
[5]
  Activity: Non-Toxic
PBMC [7]
  Activity: Active
PBMC [8]
  Activity: Active
[9]
  Activity: inactive
PBMC [10]
  Activity: Active
PBMC [11]
  Activity: Active

## COc1cc(/C=C/C(=O)NCC(=O)N[C@H](C(=O)N[C@H](CCC(=O)OC2CCCC2)C(=O)OC2CCCC2)C(C)C)ccc1O
PBMC [1]
  Activity: Active
PBMC [2]
  Activity: Active
PBMC [3]
  Activity: Active
Mus musculus [12]
  Activity: inactive
PBMC [4]
  Activity: Active
BMDC [13]
  Activity: Active
BMDC [14]
  Activity: Active
BMDC [15]
  Activity: Active
[5]
  Activity: Non-Toxic
BMDC [16]
  Activity: Active
BMDC [17]
  Activity: Active
Mus musculus [18]
  Activity: inactive
PBMC [7]
  Activity: Active
BMDC [19]
  Activity: Active
PBMC [8]
  Activity: Active
[9]
  Activity: inactive
PBMC [10]
  Activity: Active
PBMC [11]
  Activity: Active
BMDC [20]
  Activity: Active

## CCOC(=O)CC[C@@H](NC(=O)[C@@H](NC(=O)CNC(=O)/C=C/c1ccc(O)c(OC)c1)C(C)C)C(=O)OCC
[5]
  Activity: Non-Toxic
Mus musculus [18]
  Activity: Active
Mus musculus [6]
  Activity: Active
[9]
  Activity: inactive

## CC(=O)N[C@H]1C(O)O[C@H](CO)[C@@H](O)[C@@H]1O[C@H](C)C(=O)N[C@@H](C)C(=O)N[C@H](CCC(=O)O)C(N)=O (stereo partly specified) [MURAMYL DIPEPTIDE]
PBMC [1]
  Activity: Active
PBMC [2]
  Activity: Active
PBMC [3]
  Activity: Active
PBMC [4]
  Activity: Active
[5]
  Activity: Non-Toxic
PBMC [7]
  Activity: Active
PBMC [8]
  Activity: Active
[9]
  Activity: inactive
Mus musculus [21]
  Activity: Active
PBMC [10]
  Activity: Active
PBMC [11]
  Activity: Active
